The results in this text go back to ChEMBL document CHEMBL3817785, “Synthetic sulfoglycolipids targeting the serine-threonine protein kinase Akt” (Bioorg Med Chem, 2016).

Broadly, the inhibition is the percentage by which the read-out fell short of the control. A word on the IC50: it is the concentration at which inhibition is half-maximal.

Calls of active or inactive are those of the source. The rule behind the calls is not given here.

The target in test [1] is T1, RAC-alpha serine/threonine-protein kinase (Homo sapiens, UniProt P31749). As to the kind of experiment: Inhibition of human Akt1 PH domain using AKTide-2T as substrate at 100 uM by ELISA. Summed up: (§1)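 Kit ELISA: wells precoated with AKTide-2T; constitutively active human Akt1 (25 m units/well) plus compound in kinase buffer (100 µM final, or 1–250 µM for concentration-response), Mg2+/ATP added. Phospho-substrate detected by HRP anti-phospho-AKTide-2T antibody with TMB, A450.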
In general terms: An ELISA detects its analyte on a solid surface through an enzyme-linked reagent.

Test [2] deals with RAC-alpha serine/threonine-protein kinase (Mus musculus) (UniProt P31750). As to the kind of experiment: Inhibition of Akt phosphorylation in mouse NIH/3T3-K-RAS cells at 100 uM pretreated for 1 hr by Western blot analysis. It is filed as cell-based. Summed up: (§2)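 K-ras-transformed NIH 3T3 cells (DMEM, 10% NBCS, 37 °C) plated at 3 x 10⁵ cells/mL, starved 16 h in 0.5% serum, pretreated 1 h with compound at 100 µM or DMSO, then stimulated with 10% serum for 30 min. Lysates (15 µg) on 8% SDS-PAGE, probed for phospho-Akt Ser473, reprobed for total Akt, actin loading control; ECL; densitometry from three experiments.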
In general terms: Immunoblotting shows a protein as a band on a membrane.

The target is the same in test [3]. In words: Inhibition of serum-stimulated Akt phosphorylation in mouse NIH/3T3-K-RAS cells at 100 uM pretreated for 1 hr followed by serum addition for 30 mins by Western blot analysis. The format is cell-based. In short, it runs like this:
as §2

Test [4] concerns TPC1. In words: Antiproliferative activity against human TPC1 cells harboring RET/PTC-1 rearrangement assessed as cell growth inhibition after 72 hrs by coulter counter method. The format is functional, cell-based. Summed up: (§3)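 Cells seeded in complete medium in 12-well plates: Nim-1 at 5000 cells/cm² and TPC-1 at 3000 cells/cm², both in DMEM + 10% FBS; K1 at 4000 cells/cm² in DMEM:Ham's F12:MCDB 105 (2:1:1) + 20% serum; 37 °C, 5% CO2. Next day, exposed to increasing concentrations or DMSO (0.5% final) for 72 h. Cells trypsinized and Coulter-counted; survival as % of untreated, duplicates; IC50 = 50% growth inhibition.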

Test [5] concerns K1. As to the kind of experiment: (§4) Antiproliferative activity against human K1 cells expressing BRAF V600E/PI3K E542K mutants assessed as cell growth inhibition after 72 hrs by coulter counter method. The format is functional, cell-based. Summed up: as §3
Test [6] is filed under the species Homo sapiens. As to the kind of experiment: (§5) Antiproliferative activity against PTEN-deficient human Nim1 cells expressing BRAF V600E mutant assessed as cell growth inhibition after 72 hrs by coulter counter method. The format is functional. Summed up:
as §3

Test [7] has as its system IGROV-1. In words: (§6) Antiproliferative activity against human IGROV1 cells assessed as cell growth inhibition after 24 hrs by coulter counter method. It is filed as functional, cell-based. Summed up:
(§7)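 Seeded at 5000 cells/cm² in complete RPMI (10% serum), 37 °C, 5% CO2; next day serum-starved and drug-treated for 24 h, then complete medium restored for a further 48 h. Cells trypsinized and counted by Coulter counter 72 h after treatment start; survival vs untreated; IC50 = concentration inhibiting proliferation by 50%; duplicates, two independent experiments, mean ± SEM.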

Test [8] can be described thus: as §4. The format is functional, cell-based. Conditions: K1, 72 h. Summed up:
as §3

The nature of test [9]: as §5. The format is functional. Summed up:
as §3

Test [10] can be described thus: as §6. The format is functional, cell-based. Conditions: IGROV-1, 24 h. Summed up: as §7
For test [11], the target named is T1, RAC-alpha serine/threonine-protein kinase. The following applies: IGROV-1, 3 to 10 uM.
The target is the same in test [12]. Conditions: IGROV-1, 3 to 10 uM. This is another data set of the same source.
Test [13] shares this target. Conditions: IGROV-1, 3 to 10 uM. This is another data set of the same source.
Test [14] has the same target. In words: Inhibition of human Akt1 PH domain using AKTide-2T as substrate by ELISA. In short, it runs like this: as §1
The subject of test [15] is TPC1. In words: Antiproliferative activity against human TPC1 cells harboring RET/PTC-1 rearrangement assessed as cell growth inhibition at 50 uM after 72 hrs by coulter counter method relative to control. The format is functional. Conditions: TPC1, 72 h, read-out: GI. Summed up: (§8)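 Cells plated in complete medium (TPC-1 3000 cells/cm², DMEM + 10% FBS; K1 4000 cells/cm², DMEM:Ham's F12:MCDB 105 2:1:1 + 20% serum), 37 °C, 5% CO2. Next day exposed to drug or DMSO (0.5% final) for 72 h; trypsinized, Coulter counted; % survival vs untreated; duplicates, two independent experiments, mean ± SEM; Student's two-tailed t test.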

Test [16] can be described thus: Antiproliferative activity against human K1 cells expressing BRAF V600E/PI3K E542K mutants assessed as cell growth inhibition at 50 uM after 72 hrs by coulter counter method relative to control. It is filed as functional. Conditions: K1, 72 h, read-out: GI. Summed up: as §8
Test [17] deals with K1. In words: Cytotoxicity against human K1 cells expressing BRAF V600E/PI3K E542K mutants assessed as vacuolated and granulated cytoplasm at 50 uM after 72 hrs by coulter counter method. The format is functional, cell-based.
Test [18] concerns the target T1, RAC-alpha serine/threonine-protein kinase. In words: Inhibition of Akt in human IGROV1 cells assessed as reduction in GSK3alpha phosphorylation at Ser21 at 3 uM after 24 hrs by Western blot analysis. The format is cell-based. Conditions: IGROV-1. In short, it runs like this:
(§9)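 Seeded in complete RPMI; 24 h later serum-starved and exposed to drug or vehicle for 24 h; total protein extracted and immunoblotted for serine-phosphorylated GSK-3α, GSK-3β and BAD.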

For test [19] the target is unchanged. As to the kind of experiment: Inhibition of Akt in human IGROV1 cells assessed as reduction in GSK3beta phosphorylation at Ser9 at 3 uM after 24 hrs by Western blot analysis. It is filed as cell-based. The following applies: IGROV-1. In short, it runs like this: as §9
For test [20] the target is unchanged. As to the kind of experiment: Inhibition of Akt in human IGROV1 cells assessed as reduction in BAD phosphorylation at Ser136 at 3 uM after 24 hrs by Western blot analysis. The following applies: IGROV-1. It is filed as cell-based. In short, it runs like this:
as §9

Test [21] has the same target. Conditions: 1 uM.

RAC-alpha serine/threonine-protein kinase (Mus musculus), sequence (P31750 whole entry): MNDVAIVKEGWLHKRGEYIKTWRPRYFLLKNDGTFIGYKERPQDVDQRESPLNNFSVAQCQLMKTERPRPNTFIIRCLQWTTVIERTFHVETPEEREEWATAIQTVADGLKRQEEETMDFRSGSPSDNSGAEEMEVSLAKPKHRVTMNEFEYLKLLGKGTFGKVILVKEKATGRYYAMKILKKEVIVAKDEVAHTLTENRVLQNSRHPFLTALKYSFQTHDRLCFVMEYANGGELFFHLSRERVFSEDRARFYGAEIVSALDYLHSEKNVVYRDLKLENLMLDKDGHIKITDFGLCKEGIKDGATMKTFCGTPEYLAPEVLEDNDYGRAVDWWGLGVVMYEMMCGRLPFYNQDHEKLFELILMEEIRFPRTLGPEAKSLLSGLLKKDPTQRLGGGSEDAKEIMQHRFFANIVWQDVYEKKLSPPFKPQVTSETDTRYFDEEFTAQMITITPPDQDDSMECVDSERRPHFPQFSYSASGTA
T1 sequence (P31749 whole entry, the tested form may be a part): as the sequence (P31750 whole entry) above, with N2S, S50A, A100T, R112K, T117E, T389K, N410G, D415H counted along it

In the case of `CCCCCCCCO[C@@H]1O[C@H](CS(=O)(=O)O)[C@@H](O)[C@H](O)[C@H]1O`, the inhibition in test [1] came to 14%. Further, the inhibition result in test [2] and in test [3] was “inactive” throughout. Further, the “growth inhibition (GI)” value in test [4], in test [5], in test [6] and in test [7] was “inactive” in each case.
In [1], `CCCCCCCCO[C@@H]1O[C@H](CN)[C@@H](O)[C@H](O)[C@H]1O` returned an inhibition of 6%. Further, the inhibition result in test [2] and in [3] was “inactive” throughout. Also, the “growth inhibition (GI)” value in test [4], in test [5], in [6] and in test [7] was “inactive” throughout.
`CO[C@@H]1O[C@H](CS(=O)(=O)O)[C@@H](O)[C@H](O)[C@H]1O` displayed an inhibition in test [1] of 28%.
For the compound `O=c1[nH]c2ccccc2n1C1CCN(Cc2ccc(-c3nc4cc5nc[nH]c5cc4nc3-c3ccccc3)cc2)CC1`, the IC50 turned out to be 11 µM in [4] (TPC1, 72 h); 10 µM in [8]; 3 µM in test [9]; 0.3 µM in [10].
`CCCCCCCCCCCC(=O)OCC(COC(=O)CCCCCCCCCCC)O[C@@H]1O[C@H](CO)[C@@H](O)[C@H](O)[C@H]1O` gave an inhibition in [1] of 7%.
In test [1], `CCCCCCCCCCCC(=O)OCC(COC(=O)CCCCCCCCCCC)O[C@@H]1O[C@H](CS(=O)(=O)O)[C@@H](O)[C@H](O)[C@H]1O` returned an inhibition of 77%.
On the same count and under the same terms, next, `CCCCCC(=O)OCC(CO)O[C@@H]1O[C@H](CS(=O)(=O)O)[C@@H](O)[C@H](O)[C@H]1O` (some centres not stated): 18%.
The compound `O=c1[nH]c2ccccc2n1C1CCN(Cc2ccc(-c3nc4cc5[nH]cnc5cc4nc3-c3ccccc3)cc2)CC1` had an inhibition in test [1] of 89%. Moreover, the inhibition entry in [11], in test [12] and in test [13] was “Active” in each case.
For `CCCCCCCCCCCCOS(=O)(=O)[O-].[Na+]`, the inhibition entry in test [1] was “inactive”.
Consider `CCCCCC(=O)OCC(COC(=O)CCCCC)O[C@@H]1O[C@H](CS(=O)(=O)O)[C@@H](O)[C@H](O)[C@H]1O`, for which the inhibition in test [1] turned out to be 13%.
On to `CCCCCCCCCCCCCCCCCC(=O)OCC(CO)O[C@@H]1O[C@H](CS(=O)(=O)O)[C@@H](O)[C@H](O)[C@H]1O` (some centres not stated), for which the inhibition in test [1] was 86%; in test [14], “Dose-dependent effect”; in test [3] it was 40%. Besides, the IC50 in test [14] is 31.3 µM; in [10], 2 µM. Further, the inhibition entry in test [2], in test [18], in [19] and in test [20] was “Active” in each case. Besides, the “growth inhibition (GI)” value in test [4], in test [5] and in test [6] was “Dose-dependent effect” throughout. Moreover, the inhibition of growth at 50 µM in test [15] and in test [16] was 30% in each case. Also, the outcome in [17] was Active.
Regarding `CN[C@@H]1C[C@H]2O[C@@](C)([C@@H]1OC)n1c3ccccc3c3c4c(c5c6ccccc6n2c5c31)C(=O)NC4`, in [21], the inhibition entry is “Active”.
In test [1], `CCCCCCCCCCCC(=O)OCC(CO)O[C@@H]1O[C@H](CS(=O)(=O)O)[C@@H](O)[C@H](O)[C@H]1O` (some centres not stated) gave an inhibition of 31%.
In turn, `O=S(=O)(O)C[C@H]1O[C@@H](OC(CO)CO)[C@H](O)[C@@H](O)[C@@H]1O` gave an inhibition in test [1] of 13%.
Take `CCCCCCCCCCCCCCCCCCOP(=O)([O-])OC1CC[N+](C)(C)CC1` [PERIFOSINE]: the concentration for half-maximal inhibition (IC50) in test [14] stood at 43.3 µM.
